Test results taken from ChEMBL document CHEMBL1122209, “Synthesis of N-[[(substituted-phenyl)carbonyl]amino]-1,2,3,6-tetrahydropyridines with analgesic and hyperglycemic activity” (J Med Chem, 1982).

Assays:
[1] = system: Mus musculus; experiment: Analgesic activity was measured by phenylquinone writhing test in male Swiss albino mice at a dose of 0.004 mg/Kg, sc; assay type: functional
How it was run: (§1)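 Groups of five male Swiss albino mice (18-22 g). Test agent was suspended in physiological saline with Tween 80 by ultrasonic mixing and given sc. After 30 min, 0.03% phenyl-p-benzoquinone was given ip at 0.1 mL/10 g body weight. Total writhes were counted and compared with a vehicle-treated control group: % change = 100 − (treated writhes/control writhes × 100).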

[2] = system: Rattus norvegicus; experiment: Percentage change in blood glucose concentration in male Wistar rats after 2 hr post treatment at a dose of 100 mg/Kg po.; assay type: functional
How it was run: (§2)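 Groups of four male Wistar rats (230-260 g), fasted overnight. Test agent was suspended in 1% tragacanth in distilled water and given orally. Tail capillary blood was drawn at 0, 2 and 4 h. Serum glucose was determined spectrophotometrically from enzymatically produced NADH₂ (Barthelma-Czok procedure). Results are the mean of four animals; a positive value means hyperglycemic, a negative value hypoglycemic.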

[3] = system: Rattus norvegicus; experiment: Percentage change in blood glucose concentration in male Wistar rats after 4 hr post treatment at a dose of 100 mg/Kg po.; assay type: functional; how it was run: as §2
[4] = system: Rattus norvegicus; experiment: Percentage change in blood glucose concentration in male Wistar rats after 2 hr post treatment at a dose of 100 mg/Kg po; Hypoglycemic; assay type: functional; how it was run: as §2
[5] = system: Rattus norvegicus; experiment: Percentage change in blood glucose concentration in male Wistar rats after 4 hr post treatment at a dose of 100 mg/Kg po; Hypoglycemic; assay type: functional; how it was run: as §2
[6] = system: Rattus norvegicus; experiment: Percentage change in blood glucose concentration in male Wistar rats after 2 hr post treatment at a dose of 30 mg/Kg po; Hyperglycemic; assay type: functional; how it was run: as §2
[7] = system: Mus musculus; experiment: Analgesic activity was measured by phenylquinone writhing test in male Swiss albino mice at a dose of 0.004 mg/Kg, sc.; assay type: functional; how it was run: as §1
[8] = system: Rattus norvegicus; experiment: Percentage change in blood glucose concentration in male Wistar rats after 2 hr post treatment at a dose of 100 mg/Kg po; Hyperglycemic; assay type: functional; how it was run: as §2
[9] = system: Rattus norvegicus; experiment: Percentage change in blood glucose concentration in male Wistar rats after 4 hr post treatment at a dose of 100 mg/Kg po; Hyperglycemic; assay type: functional; how it was run: as §2
[10] = system: Mus musculus; experiment: Analgesic activity was measured by phenylquinone writhing test in male Swiss albino mice at a dose of 0.038 mg/Kg, sc.; details: read-out: Inhibition
[11] = system: Mus musculus; experiment: Analgesic activity was measured by phenylquinone writhing test in male Swiss albino mice at a dose of 3.1 mg/Kg, sc.; details: read-out: Inhibition
[12] = system: Rattus norvegicus; experiment: Percentage change in blood glucose concentration in male Wistar rats after 4 hr post treatment at a dose of 30 mg/Kg po; Hyperglycemic; assay type: functional; how it was run: as §2
[13] = system: Mus musculus; experiment: Analgesic activity was measured by phenylquinone writhing test in male Swiss albino mice at a dose of 50 mg/Kg, sc.; assay type: functional; how it was run: as §1
[14] = system: Rattus norvegicus; experiment: Antiinflammatory activity was measured by carrageenan-induced paw edema test in female Sprague-Dawley rats at dose of 12 mg/Kg sc after 3h
[15] = system: Rattus norvegicus; experiment: Antiinflammatory activity was measured by carrageenan-induced paw edema test in female Sprague-Dawley rats at dose of 12 mg/Kg sc after 5 hr

| Structure (SMILES) | inhibition in vivo at 0.004 mg/kg [1] | Change [2] | Change [3] | further results |
| --- | --- | --- | --- | --- |
| O=C(NN1CC=CCC1)c1ccccc1 | 73.6% | 78% | 50% | – |
| O=C(NN1CC=CCC1)c1cc(Cl)cc(Cl)c1 | 69.6% | 3.8% | 18.5% | – |
| O=C(NN1CC=CCC1)c1ccc(C(F)(F)F)cc1 | 46.4% | 43.3% | 37.3% | – |
| O=C(NN1CC=CCC1)c1ccccc1Cl | 52% | 16.9% | 21.4% | – |
| Cc1ccccc1C(=O)NN1CC=CCC1 | 72% | – | – | Change [4]: -2.8%; Change [5]: -6.3% |
| O=C(NN1CC=CCC1)c1ccccc1F | 64.8% | 213% | 127% | Change [6]: 50% |
| O=C(NN1CC=CCC1)c1ccc(Cl)cc1 | 61.6% | 109% | 26% | – |
| O=C(NN1CC=CCC1)c1ccc(Cl)cc1Cl | 57.2% | – | 1.3% | Change [4]: -6.5% |
| COc1cccc(C(=O)NN2CC=CCC2)c1 | 68.8% | 113.3% | 72.8% | – |
| Cc1ccc(C(=O)NN2CC=CCC2)cc1C | 60.8% | 92.3% | 62.8% | – |
| O=C(NN1CC=CCC1)c1ccc(F)cc1 | 55.2% | 124% | 154% | – |
| COc1ccccc1C(=O)NN1CC=CCC1 | 69.6% | 5.8% | 6.3% | – |
| O=C(NN1CC=CCC1)c1ccc([N+](=O)[O-])cc1 | – | – | – | inhibition in vivo at 0.004 mg/kg [7]: 51%; Change [8]: 92.6%; Change [9]: 140.6% |
| COc1ccc(C(=O)NN2CC=CCC2)cc1 | 57.6% | 69% | 26% | – |
| Cc1ccc(C(=O)NN2CC=CCC2)cc1 | 48% | 73% | 41% | – |
| CN1CC[C@]23c4c5ccc(O)c4O[C@H]2[C@@H](O)C=C[C@H]3[C@H]1C5 | – | – | – | inhibition in vivo at 0.038 mg/kg [10]: 50%; inhibition in vivo at 3.1 mg/kg [11]: 50% |
| O=C(NN1CC=CCC1)c1ccc(Cl)c(Cl)c1 | 48.8% | 50% | 59% | – |
| CC(C)(C)c1ccc(C(=O)NN2CC=CCC2)cc1 | 48.8% | 1.8% | 4.7% | – |
| O=C(NN1CC=CCC1)c1ccccc1C(F)(F)F | 64% | 1.2% | 19.6% | – |
| O=C(NN1CC=CCC1)c1cccc(C(F)(F)F)c1 | 54.4% | 114.8% | 102% | – |
| Cc1cccc(C(=O)NN2CC=CCC2)c1 | 56% | 117.2% | 108.5% | Change [6]: 50%; Change [12]: 50% |
| O=C(NN1CC=CCC1)c1cccc(F)c1 | 65.6% | 167.3% | 137.8% | – |
| CC(=O)Oc1ccccc1C(=O)O [ASPIRIN] | – | – | – | inhibition in vivo at 50 mg/kg [13]: 50% |
| CCCNC(=O)NS(=O)(=O)c1ccc(Cl)cc1 [CHLORPROPAMIDE] | – | – | – | Change [4]: -42%; Change [5]: -38% |
| COc1ccc2c(c1)c(CC(=O)O)c(C)n2C(=O)c1ccc(Cl)cc1 [INDOMETHACIN] | – | – | – | inhibition in vivo at 12 mg/kg [14]: 17%; inhibition in vivo at 12 mg/kg [15]: 83% |
| CCC(=O)O[C@](Cc1ccccc1)(c1ccccc1)[C@H](C)CN(C)C [PROPOXYPHENE] | 50% | – | – | – |
